According to ChEMBL document CHEMBL1649261, “Pharmacodynamic profile of tigecycline against methicillin-resistant Staphylococcus aureus in an experimental pneumonia model” (Antimicrob Agents Chemother, 2009):
≈ marks a conversion by molar mass, not a printed value.

What was measured:
[1] = Protein binding in Staphylococcus aureus-infected BALB/c mouse serum at 50 mg/kg, sc administered as single dose; assay type: ADME, organism-based; parameters: dose 50 mg/kg, route subcutaneous; conditions: read-out: PB (converted)
Outline: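 Ultrafiltration was run in triplicate with 30,000-MW cutoff devices. Drug was diluted into fresh mouse serum to final 1.5, 3, 6 and 15 μg/ml, held at 37°C for 10 min with shaking, and centrifuged at 1,000 × g for 45 min at 10°C. Binding was calculated as (S − SUF)/S × 100 for each concentration, each matched to a dose by its peak serum level.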

[2] = Ratio of fAUC to MIC in hospital-acquired methicillin-resistant Staphylococcus aureus 152-infected BALB/c mouse at 80% maximal effective concentration; assay type: functional
Outline: (§1)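 Neutropenic BALB/c mice (cyclophosphamide 250 and 100 mg/kg i.p., 4 and 1 days before infection) were infected by oral inhalation of 0.05 ml inoculum in 3% mucin under isoflurane. Subcutaneous tigecycline (1.56–150 mg/kg/day, single or 2–3 divided doses, saline vehicle) was started 6 h post-infection. At 24 h lungs were homogenized and plated; change in log10 CFU was taken versus 0-h controls.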

[3] = AUC (0 to 8 hrs) in Staphylococcus aureus-infected BALB/c mouse epithelial lining fluid at 12.5 mg/kg, sc administered as single dose; assay type: ADME, organism-based; parameters: time < 8 hr, dose 12.5 mg/kg, route subcutaneous
Outline: (§2)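 Infected neutropenic BALB/c mice received a single sc dose in saline. Normal-saline bronchoalveolar lavage was done at 0.25, 1, 4 and 8 h, six mice per time. HPLC drug levels in lavage were converted to epithelial lining fluid concentrations with the serum/BAL urea ratio. AUC0-8 was calculated by the trapezoidal rule, and ELF drug was taken as free drug.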

[4] = Ratio of fAUC to MIC in community-acquired methicillin-resistant Staphylococcus aureus 156-infected BALB/c mouse at bacteriostatic concentration; assay type: functional; outline: as §1
[5] = Ratio of fAUC to MIC in hospital-acquired methicillin-resistant Staphylococcus aureus 56-infected BALB/c mouse at 80% maximal effective concentration; assay type: functional; outline: as §1
[6] = system: Mus musculus; test: Volume of distribution in BALB/c mouse infected with Staphylococcus aureus at 6.25 mg/kg, sc administered as single dose; assay type: ADME, organism-based; parameters: dose 6.25 mg/kg, route subcutaneous; conditions: in vivo
Outline: (§3)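 Neutropenic BALB/c mice (cyclophosphamide ip 250 and 100 mg/kg, days −4 and −1) with S. aureus pneumonia from oral instillation of 0.05 ml of a 3% mucin suspension received a single 0.2-ml sc dose in normal saline. Serum was taken at 0.25, 0.5, 1, 1.5, 2, 4, 6 and 8 h, six mice per time point. Drug was measured by validated HPLC.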

[7] = AUC (0 to 8 hrs) in Staphylococcus aureus-infected BALB/c mouse epithelial lining fluid at 50 mg/kg, sc administered as single dose; assay type: ADME, organism-based; parameters: time < 8 hr, dose 50 mg/kg, route subcutaneous; outline: as §2
[8] = Tmax in BALB/c mouse infected with Staphylococcus aureus at 25 mg/kg, sc administered as single dose; assay type: ADME, organism-based; parameters: dose 25 mg/kg, route subcutaneous; conditions: in vivo; outline: as §3
[9] = Ratio of fAUC to MIC in community-acquired methicillin-resistant Staphylococcus aureus 144-infected BALB/c mouse at […] maximal effective concentration; assay type: functional; outline: as §1
[10] = Ratio of fAUC to MIC in hospital-acquired methicillin-resistant Staphylococcus aureus 56-infected BALB/c mouse at bacteriostatic concentration; assay type: functional; outline: as §1
[11] = Ratio of fAUC to MIC in community-acquired methicillin-resistant Staphylococcus aureus 144-infected BALB/c mouse at bacteriostatic concentration; assay type: functional; outline: as §1
[12] = Ratio of fAUC to MIC in community-acquired methicillin-resistant Staphylococcus aureus 156-infected BALB/c mouse at […] maximal effective concentration; assay type: functional; outline: as §1
[13] = system: Staphylococcus aureus; test: Antibacterial activity against hospital-acquired methicillin-resistant Staphylococcus aureus 152 by microdilution method; assay type: functional
Outline: (§4)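 Tigecycline MIC measured in triplicate by broth microdilution following CLSI guidelines. Isolates were stored at −80°C in skim milk and subcultured twice on blood agar before testing.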

[14] = Ratio of fAUC to MIC in methicillin-susceptible Staphylococcus aureus ATCC 29213-infected BALB/c mouse at bacteriostatic concentration; assay type: functional
Outline: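 Mice were neutropenic and infected by lung instillation with ATCC 29213, with the MIC set by CLSI broth microdilution in triplicate. Sc treatment started 6 h post-inoculation at 1.56–150 mg/kg/day, given as one, two or three doses. Lung CFU at 24 h were compared with 0-h controls. Change in log10 CFU was fitted against protein-binding-corrected fAUC/MIC with a sigmoid Emax model.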

[15] = Half life in BALB/c mouse infected with Staphylococcus aureus at 12.5 mg/kg, sc administered as single dose; assay type: ADME, organism-based; parameters: dose 12.5 mg/kg, route subcutaneous; conditions: in vivo; outline: as §3
[16] = Ratio of fAUC to MIC in community-acquired methicillin-resistant Staphylococcus aureus 144-infected BALB/c mouse at 80% maximal effective concentration; assay type: functional; outline: as §1
[17] = Tmax in BALB/c mouse infected with Staphylococcus aureus at 50 mg/kg, sc administered as single dose; assay type: ADME, organism-based; parameters: dose 50 mg/kg, route subcutaneous; conditions: in vivo; outline: as §3
[18] = Tmax in BALB/c mouse infected with Staphylococcus aureus at 6.25 mg/kg, sc administered as single dose; assay type: ADME, organism-based; parameters: dose 6.25 mg/kg, route subcutaneous; conditions: in vivo; outline: as §3
[19] = system: Staphylococcus aureus; test: Antibacterial activity against community-acquired methicillin-resistant Staphylococcus aureus 147 by microdilution method; assay type: functional; outline: as §4
[20] = Ratio of fAUC (0 to 8 hrs) in epithelial lining fluid to plasma of Staphylococcus aureus-infected BALB/c mouse at 50 mg/kg, sc administered as single dose; assay type: ADME, organism-based; parameters: dose 50 mg/kg, route subcutaneous
Outline: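 Neutropenic BALB/c mice (cyclophosphamide ip 250 and 100 mg/kg, 4 d and 1 d pre-inoculation) infected orally with S. aureus in 3% mucin. Single 0.2-ml sc dose in normal saline; six mice per time point. Serum sampled 0.25–8 h, BAL at 0.25, 1, 4, 8 h; HPLC; ELF by urea correction. Trapezoidal AUC0-8; serum corrected for ultrafiltration protein binding, BAL drug assumed free.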

[21] = Cmax in BALB/c mouse infected with Staphylococcus aureus at 6.25 mg/kg, sc administered as single dose; assay type: ADME, organism-based; parameters: dose 6.25 mg/kg, route subcutaneous; conditions: in vivo; outline: as §3
[22] = system: Staphylococcus aureus; test: Antibacterial activity against methicillin-susceptible Staphylococcus aureus ATCC 29213 by microdilution method; assay type: functional; outline: as §4
[23] = Half life in BALB/c mouse infected with Staphylococcus aureus at 6.25 mg/kg, sc administered as single dose; assay type: ADME, organism-based; parameters: dose 6.25 mg/kg, route subcutaneous; conditions: in vivo; outline: as §3
[24] = Tmax in BALB/c mouse infected with Staphylococcus aureus at 12.5 mg/kg, sc administered as single dose; assay type: ADME, organism-based; parameters: dose 12.5 mg/kg, route subcutaneous; conditions: in vivo; outline: as §3
[25] = AUC (0 to 24 hrs) in BALB/c mouse infected with Staphylococcus aureus at 6.25 mg/kg, sc administered as single dose; assay type: ADME, organism-based; parameters: time < 24 hr, dose 6.25 mg/kg, route subcutaneous; conditions: plasma; outline: as §3
[26] = system: Staphylococcus aureus; test: Antibacterial activity against hospital-acquired methicillin-resistant Staphylococcus aureus 56 by microdilution method; assay type: functional; outline: as §4
[27] = system: Mus musculus; test: Volume of distribution in BALB/c mouse infected with Staphylococcus aureus at 12.5 mg/kg, sc administered as single dose; assay type: ADME, organism-based; parameters: dose 12.5 mg/kg, route subcutaneous; conditions: in vivo; outline: as §3
[28] = system: Staphylococcus aureus; test: Antibacterial activity against community-acquired methicillin-resistant Staphylococcus aureus 144 by microdilution method; assay type: functional; outline: as §4
[29] = system: Mus musculus; test: Volume of distribution in BALB/c mouse infected with Staphylococcus aureus at 50 mg/kg, sc administered as single dose; assay type: ADME, organism-based; parameters: dose 50 mg/kg, route subcutaneous; conditions: in vivo; outline: as §3
[30] = Ratio of fAUC to MIC in community-acquired methicillin-resistant Staphylococcus aureus 147-infected BALB/c mouse at bacteriostatic concentration; assay type: functional; outline: as §1

In the case of `CN(C)c1cc(NC(=O)CNC(C)(C)C)c(O)c2c1C[C@H]1C[C@H]3[C@H](N(C)C)C(O)=C(C(N)=O)C(=O)[C@@]3(O)C(O)=C1C2=O` [TIGECYCLINE], the fraction unbound [1] is reported as 0.041, the fAUC/MIC [2] is reported as 2.48 and the AUC(0-t) at 8 h [3] is reported as 11000 ng·h/mL. For the same molecule, the fAUC/MIC [4] was 4.18, the fAUC/MIC [5] was 2.11 and the Vd [6] was 3.44 L/kg. It also gave an AUC(0-t) at 8 h [7] of 41900 ng·h/mL, a Tmax [8] of 44.4 min and a fAUC/MIC [9] of 2.29. It also gave a fAUC/MIC [10] of 0.43, a fAUC/MIC [11] of 2.17 and a fAUC/MIC [12] of 3.91. For the same molecule, the MIC [13] was 0.25 µg/mL (≈ 0.427 µM), the fAUC/MIC [14] was 2.38 and the half-life [15] was 428 min. For the same molecule, the fAUC/MIC [16] was 2.64, the Tmax [17] was 21 min and the Tmax [18] was 20.4 min. For the same molecule, the MIC [19] was 0.25 µg/mL (≈ 0.427 µM), the Kp uu [20] was 23.9 and the Cmax [21] was 1570 ng/mL. For the same molecule, the MIC [22] was 0.25 µg/mL (≈ 0.427 µM), the half-life [23] was 744 min and the Tmax [24] was 16.2 min. For the same molecule, the AUC(0-t) at 24 h [25] was 9980 ng·h/mL, the MIC [26] was 0.5 µg/mL (≈ 0.854 µM) and the Vd [27] was 3.62 L/kg. It also gave an MIC [28] of 0.25 µg/mL (≈ 0.427 µM), a Vd [29] of 2.62 L/kg and a fAUC/MIC [30] of 0.41.
